Laboratory results: ChEMBL document CHEMBL1671756, “In vitro and in vivo antifungal susceptibilities of the Mucoralean fungus Cunninghamella” (2010)
Activity calls are given as the source filed them.

Key:
Format in all cases: functional, organism-based
[1] = test system: Cunninghamella bertholletiae; experiment: Antifungal activity against Cunninghamella bertholletiae UTHSC 04-2581 infected in neutropenic OF1 mouse assessed as decreased fungal load in lung at 0.8 mg/kg, iv qd administered 1 day post infection measured after 4 to 5 days relative to untreated control; design: dose 0.8 mg/kg
In short: (§1)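 Neutropenic male OF1 mice (cyclophosphamide 200 mg/kg i.p. plus 5-fluorouracil 150 mg/kg i.v., day −1) were given 1 × 10⁴ CFU sporangiospores i.v. in 0.2 ml saline. Treatment from 24 h: 0.8 mg/kg i.v. or oral doses once daily; 10 mice per group. Killed at day 5 (day 4 if moribund). About half of brain, lungs and kidneys homogenized in saline; 10-fold dilutions plated on PDA for 24 h at 35°C; log₁₀ CFU/g tissue.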

[2] = test system: Cunninghamella bertholletiae; experiment: Antifungal activity against Cunninghamella bertholletiae UTHSC 05-2275 infected in neutropenic OF1 mouse assessed as decreased fungal load in lung at 0.8 mg/kg, iv qd administered 1 day post infection measured after 4 to 5 days relative to untreated control; design: dose 0.8 mg/kg
In short: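 Neutropenic male OF1 mice (cyclophosphamide 200 mg/kg i.p. + 5-fluorouracil 150 mg/kg i.v., day −1) were infected i.v. with 1 × 10⁴ CFU. Ten mice per group were treated from day 1 and killed by CO₂ on day 5, or on day 4 if moribund. Half of each brain, lung and kidney was homogenized in 1 ml saline. Ten-fold dilutions were plated on PDA for 24 h at 35°C and counted as log₁₀ CFU/g.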

[3] = test system: Cunninghamella bertholletiae; experiment: Antifungal activity against Cunninghamella bertholletiae UTHSC 04-2581 infected in neutropenic OF1 mouse assessed as decreased fungal load in kidney at 0.8 mg/kg, iv qd administered 1 day post infection measured after 4 to 5 days relative to untreated control; design: dose 0.8 mg/kg; in short: as §1
[4] = test system: Cunninghamella bertholletiae; experiment: Antifungal activity against Cunninghamella bertholletiae FMR 9598 infected in neutropenic OF1 mouse assessed as increase in mouse survival rate at 0.8 mg/kg, iv qd administered 1 day after infection for 7 days relative to untreated control; design: dose 0.8 mg/kg
In short: (§2)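 Male OF1 mice (~30 g) were made neutropenic with cyclophosphamide 200 mg/kg i.p. plus 5-fluorouracil 150 mg/kg i.v. 1 day before challenge. Challenge was 1 × 10⁴ CFU sporangiospores in 0.2 ml saline via the lateral tail vein. Mice got ceftazidime 5 mg/day s.c. on days 1–7. Dosing started 24 h post-challenge for 7 days. There were 10 mice/group, observed daily for 20 days. Kaplan-Meier analysis with log-rank test.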

[5] = test system: Cunninghamella bertholletiae; experiment: Antifungal activity against Cunninghamella bertholletiae UTHSC 04-2581 infected in neutropenic OF1 mouse assessed as increase in mouse survival rate at 0.8 mg/kg, iv qd administered 1 day after infection for 7 days relative to untreated control; design: dose 0.8 mg/kg; in short: as §2
[6] = test system: Cunninghamella bertholletiae; experiment: Antifungal activity against Cunninghamella bertholletiae FMR-9598 infected in neutropenic OF1 mouse assessed as decreased fungal load in lung at 0.8 mg/kg, iv qd administered 1 day post infection measured after 4 to 5 days relative to untreated control; design: dose 0.8 mg/kg; in short: as §1
[7] = test system: Cunninghamella bertholletiae; experiment: Antifungal activity against Cunninghamella bertholletiae UTSCH 05-2275 infected in diabetic OF1 mouse assessed lung at 60 mg/kg, po qd administered 1 day post infection measured after 4 to 5 days relative to untreated control; design: dose 60 mg/kg
In short: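 Male OF1 mice (mean 30 g) made diabetic with a single i.p. dose of streptozocin 210 mg/kg; blood glucose >250 mg/dl at day 10 qualified. Ceftazidime 5 mg/day s.c. given on days 1–7. Challenge by lateral tail vein with 1 × 10⁵ CFU sporangiospores in 0.2 ml saline. Oral dosing once daily for 7 days, starting 1 day after challenge. Untreated controls. Ten mice per group.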

[8] = test system: Cunninghamella bertholletiae; experiment: Antifungal activity against Cunninghamella bertholletiae UTHSC 04-2581 infected in neutropenic OF1 mouse assessed as increase in mouse survival rate at 60 mg/kg, po qd administered 1 day after infection for 7 days relative to untreated control; design: dose 60 mg/kg
In short: (§3)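 Male OF1 mice, about 30 g, made neutropenic with cyclophosphamide 200 mg/kg i.p. plus 5-fluorouracil 150 mg/kg i.v. 1 day before challenge. Infected i.v. via the lateral tail vein with 1 × 10⁴ CFU of hemacytometer-counted sporangiospores in 0.2 ml saline. Ceftazidime 5 mg/day s.c. on days 1–7. Oral treatment started 24 h after challenge; 10 mice per group; checked daily for 20 days; Kaplan-Meier mean survival time, log-rank test.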

[9] = test system: Cunninghamella bertholletiae; experiment: Antifungal activity against Cunninghamella bertholletiae UTSCH 05-2275 infected in diabetic OF1 mouse assessed as decreased fungal load in kidney at 40 mg/kg, po qd administered 1 day post infection measured after 4 to 5 days relative to untreated control; design: dose 40 mg/kg
In short: (§4)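 Diabetic male OF1 mice (streptozocin 210 mg/kg i.p.; glucose above 250 mg/dl) were challenged i.v. with 1 × 10⁵ CFU sporangiospores. Oral once-daily dosing from day 1 for 7 days; 10 mice per group. Killed at day 5 (day 4 if moribund). About half of each organ homogenized in saline; serial 10-fold dilutions plated on PDA for 24 h at 35°C; log₁₀ CFU/g tissue.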

[10] = test system: Cunninghamella bertholletiae; experiment: Antifungal activity against Cunninghamella bertholletiae UTHSC 05-2275 infected in neutropenic OF1 mouse assessed as decreased fungal load in lung at 40 mg/kg, po qd administered 1 day post infection measured after 4 to 5 days relative to untreated control; design: dose 40 mg/kg; in short: as §1
[11] = test system: Cunninghamella bertholletiae; experiment: Antifungal activity against Cunninghamella bertholletiae UTHSC 05-2275 infected in neutropenic OF1 mouse assessed as increase in mouse survival rate at 40 mg/kg, po qd administered 1 day after infection for 7 days relative to untreated control; design: dose 40 mg/kg; in short: as §3
[12] = test system: Cunninghamella bertholletiae; experiment: Antifungal activity against Cunninghamella bertholletiae UTSCH 05-2275 infected in diabetic OF1 mouse assessed as decreased fungal load in brain at 80 mg/kg, po qd administered 1 day post infection measured after 4 to 5 days relative to untreated control; design: dose 80 mg/kg; in short: as §4
[13] = test system: Cunninghamella bertholletiae; experiment: Antifungal activity against Cunninghamella bertholletiae UTSCH 05-2275 infected in diabetic OF1 mouse assessed as decreased fungal load in brain at 40 mg/kg, po qd administered 1 day post infection measured after 4 to 5 days relative to untreated control; design: dose 40 mg/kg; in short: as §4
[14] = test system: Cunninghamella bertholletiae; experiment: Antifungal activity against Cunninghamella bertholletiae FMR 9598 infected in neutropenic OF1 mouse assessed as increase in mouse survival rate at 60 mg/kg, po qd administered 1 day after infection for 7 days relative to untreated control; design: dose 60 mg/kg; in short: as §3
[15] = test system: Cunninghamella bertholletiae; experiment: Antifungal activity against Cunninghamella bertholletiae UTSCH 05-2275 infected in diabetic OF1 mouse assessed as decreased fungal load in kidney at 60 mg/kg, po qd administered 1 day post infection measured after 4 to 5 days relative to untreated control; design: dose 60 mg/kg; in short: as §4
[16] = test system: Cunninghamella bertholletiae; experiment: Antifungal activity against Cunninghamella bertholletiae UTHSC 05-2275 infected in diabetic OF1 mouse assessed as increase in mouse survival rate at 20 mg/kg, po qd administered 1 day after infection for 7 days relative to untreated control; design: dose 20 mg/kg
In short: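 Male OF1 mice made diabetic with streptozocin 210 mg/kg i.p.; blood glucose above 250 mg/dl at day 10 required. Infected i.v. via the tail vein with 1 × 10⁵ CFU sporangiospores in 0.2 ml saline. Ceftazidime 5 mg/day s.c. on days 1–7. Oral once-daily treatment from day 1 for 7 days; 10 mice per group; followed for 20 days; Kaplan-Meier mean survival time, log-rank test.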

Measured: Activity

C[C@@H]1[C@H](O)[C@@H](C)/C=C/C=C/C=C/C=C/C=C/C=C/C=C/[C@H](O[C@@H]2O[C@H](C)[C@@H](O)[C@H](N)[C@@H]2O)C[C@@H]2O[C@](O)(C[C@@H](O)C[C@@H](O)[C@H](O)CC[C@@H](O)C[C@@H](O)CC(=O)O[C@H]1C)C[C@H](O)[C@H]2C(=O)O [AMPHOTERICIN B]
active: [1] | [2] | [3] | [5] | [6]
inactive: [4]

CC[C@@H]([C@H](C)O)n1ncn(-c2ccc(N3CCN(c4ccc(OC[C@@H]5CO[C@@](Cn6cncn6)(c6ccc(F)cc6F)C5)cc4)CC3)cc2)c1=O [POSACONAZOLE]
inactive: [13] | [16]
active: [7] | [8] | [9] | [10] | [11] | [12] | [14] | [15]
